UPR CHOP act: apoptotic UPR (CHOP) activation; CHO-CHOP luciferase reporter, luminescence; percent of tunicamycin response over DMSO baseline; activation, % at 10 µM; hit rate 0.34% among 330,000;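 active = at 10 µM dose, activation of 40% or more, normalized to positive control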;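 also: 100% = tunicamycin at 10 µg/mL and 0% = DMSO alone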
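System: CHO CHOP reporter cells. Amount: 500 cells per well. Buffer or medium: F12 medium, 10% FBS. Compound dosing: one dose, 10 µM in 0.5% DMSO. Incubation: 6 h compound exposure at 37 °C after overnight seeding. Technique: Steady-Glo luciferase luminescence. Benchmarks: tunicamycin and DMSO controls.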
Beta2AR agonist: agonists of human beta-2 adrenergic receptor inducing internalization | hit rate 0.43% among 340,000 | Am2.2-beta2AR cells, FAP receptor internalization, flow cytometry | AID 504454 | P07550 | response, % (test concentration not listed);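 active = response above a set limit, near 3 SD of response in nonfluorescent compounds, cut at about 42% in these data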
Target sequence (P07550 whole entry, looked up): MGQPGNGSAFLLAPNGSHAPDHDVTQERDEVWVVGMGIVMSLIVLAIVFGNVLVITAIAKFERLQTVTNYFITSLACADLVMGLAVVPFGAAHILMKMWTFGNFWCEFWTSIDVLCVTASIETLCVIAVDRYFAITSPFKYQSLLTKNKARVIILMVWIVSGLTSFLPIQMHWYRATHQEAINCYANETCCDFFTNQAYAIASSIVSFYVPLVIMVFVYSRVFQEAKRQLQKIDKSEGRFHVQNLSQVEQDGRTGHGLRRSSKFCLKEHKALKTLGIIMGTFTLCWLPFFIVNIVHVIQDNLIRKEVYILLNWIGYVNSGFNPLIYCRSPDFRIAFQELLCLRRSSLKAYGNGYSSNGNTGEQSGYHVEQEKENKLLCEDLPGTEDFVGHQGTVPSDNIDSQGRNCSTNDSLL
CHOP inhibitor: inhibitors of CHOP induction in ER stress response. hit rate 3.8% among 220,000. AID 2732. inhibition, % at 10 µM. CHO-K1 CHOP-promoter luciferase, tunicamycin-induced, 15-18 h;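 active = compounds that reduced the stress-induced luciferase reporter signal by more than about 70% of percent inhibition, limit read from the data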;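 also: 0% = tunicamycin plus vehicle and 100% = wells without tunicamycin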
Dynein cargo inh: blocks dynein driven cargo transport along microtubules | hit rate 0.47% among 220,000 | AID 1381 | 3617.4 mouse cells, GR-EGFP nuclear translocation imaging; test concentration mostly 20 µM; stimulated with dexamethasone, 1 µM; hits give low values | z-score, hits read low;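 active = plate z-score of nuclear minus cytoplasmic receptor signal below a set negative limit, without overly bright fluorescence or cell loss, cut at about -3.5 in these data, passing the limit was not always enough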;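 also: z-score of nuclear minus cytoplasmic ring GR-EGFP intensity difference per well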
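Also added – dexamethasone, 1.0 µM final · Buffer or medium – tet-free, stripped-serum medium · Schedule – induction 48 h, compound 1 h, agonist 30 min · Detection – formaldehyde fixation, Hoechst nuclear stain, 10x automated fluorescence imaging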
XBP1 UPR activ: activators of adaptive arm of unfolded protein response (XBP1) | CHO-XBP1 luciferase reporter, IRE1-XBP1 UPR activation, luminescence; percent of tunicamycin response, DMSO as zero | activation, % at 20 µM | hit rate 0.33% among 330,000 | AID 463104;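 active = versus positive control, 20 µM dose yields 30% or more activation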;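 also: 100% = tunicamycin at 10 µg/mL and 0% = DMSO only wells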
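Material: CHO cell line with stable XBP1 luciferase reporter; buffer or medium: F12 medium containing 10% fetal bovine serum; compound: single point, 20 µM final compound, 1% DMSO; incubation: 6 h treatment, 37 °C; measured by: glow luminescence from Steady-Glo reagent; evaluation: activation, % of tunicamycin; control set: tunicamycin high, DMSO low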
p-CIP stab down: lowers stability of the mouse p/CIP coactivator protein; Q05BA5; F442A p/CIP-EGFP cells, EGFP fluorescence, 16 h; decrease of EGFP signal, % at 10 µM; hit rate 0.01% among 290,000; AID 1984;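 active = EGFP signal decrease of at least 30% at 10 µM or well 3 SD below plate mean, unless failing retest; inactive = the rest, including hits failing retest or dose response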
Numbers without * were called inactive; nt = no result shown. This excerpt belongs to a sample that is enriched for hits.

SMILES	UPR CHOP act	Beta2AR agonist	CHOP inhibitor	Dynein cargo inh	XBP1 UPR activ	p-CIP stab down
Cc1cc(/C=N/Nc2ncnc(N)c2[N+](=O)[O-])c(C)n1-c1ccccc1	-10.7	11.1	83.0*	0.218	-7.2	-9.9
COc1ccc(OC)c(NC(=O)c2nnn(Cc3ccc(Br)cc3F)c2N)c1	-0.5	-0.5	88.4*	0.174	1.0	0.5
CCSc1nnc(NC(=O)c2cc(-c3ccc(C)c(C)c3O)n[nH]2)s1	nt	3.2	87.6*	-0.319	nt	-0.7
O=C(Nc1ccc(Br)cc1)c1ccc(F)c(S(=O)(=O)NCc2cccs2)c1	3.7	6.7	93.0*	0.916	-0.6	3.5
Cc1ccc2nc(-c3ccc(NS(=O)(=O)c4ccccc4)cc3)sc2c1	1.1	1.3	18.8	-0.107	-3.4	0.5
CC1CCCC(NC(=O)CN(C)S(=O)(=O)c2cnc[nH]2)C1C (stereo unspecified)	0.4	-3.5	4.5	-0.656	-2.6	-4.5
Cc1cc(/C=C2\C(=N)N3N=C(C(C)C)SC3=NC2=O)c(C)n1Cc1ccccc1	-1.4	7.9	3.4	1.51	-4.2	-6.2
O=C(C#Cc1ccccc1)Nc1cccc(F)c1	29.0	3.2	nt	nt	11.5	-10.9
CCn1c(SCC(=O)NCc2ccccc2)nnc1-c1ccccc1O	-1.7	3.1	82.0*	-0.745	-4.1	3.7
O=C(NCCc1ccccc1F)C1CCCN1S(=O)(=O)c1ccc2ccccc2c1 (stereo unspecified)	1.6	-12.4	-13.3	0.173	0.9	-29.7
Cc1ccc(-c2ccc(S(=O)(=O)NCc3ccco3)cc2)cc1	3.5	-6.2	75.0*	-1.07	-0.5	0.3
CCCCCOc1ccc(Br)cc1CSC(=N)N	nt	10.6	83.9*	3.1	nt	-2.7
COc1ccccc1NC(=O)NC1(C(=O)N2CCC(C)CC2)CCCCC1	0.3	3.0	nt	nt	-6.2	6.4
COc1ccc(-c2cc(=O)c3cc(OC)ccc3o2)cc1	-3.6	-1.3	78.2*	-0.671	-0.5	2.2
CCn1c(=NC(=O)C2COc3ccccc3O2)sc2c(OC)ccc(OC)c21 (stereo unspecified)	1.3	-4.6	5.9	-0.863	-0.7	-5.4
CN1C(=O)N(C)C2(c3ccccc3)Nn3c(s/c(=C/c4ccccc4F)c3=O)=NC12c1ccccc1 (stereo unspecified)	3.9	nt	71.5*	0.826	-1.0	2.9
COc1ccccc1NC(=O)c1cc2c(CO)cnc(C)c2oc1=Nc1ccc(OC)c(OC)c1	16.8	48.8*	nt	nt	4.9	-12.6
Nc1nc(CN2CCN(c3cccc(Cl)c3)CC2)nc(N2CCCc3ccccc32)n1	-0.4	17.0	88.0*	-0.00891	-0.7	1.7
Cc1cc(C(=O)OCC(=O)c2ccc(Cl)c([N+](=O)[O-])c2)c2cccc(C)c2n1	0.1	10.4	-5.9	0.195	-4.3	6.3
CCOc1ccc(/C(C)=N/NC(=O)c2nnn(-c3nonc3N)c2-c2cccs2)cc1	1.9	-0.7	nt	nt	15.5	-5.8
CCN(C(=O)c1cccc(S(=O)(=O)N2CCCCC2)c1)C1CCS(=O)(=O)C1 (stereo unspecified)	1.5	6.5	nt	nt	0.4	nt
CCOC(=O)Cn1cc(/C=C/[N+](=O)[O-])c2ccccc21	0.6	22.4	-17.9	0.0777	-2.9	4.3
O=C(NC1CCCCC1)C(c1ccncc1)N(Cc1ccc(F)cc1)C(=O)c1ccccn1 (stereo unspecified)	-0.9	-7.9	nt	nt	-0.8	-12.7
Cc1ccc(NC(=O)c2noc3c2CCc2ccccc2-3)cc1	4.0	0.8	15.4	1.45	7.0	5.3
CCOC(=O)N1CCN(CCC(=O)c2ccc(Cl)cc2)CC1	-0.7	1.6	-16.2	-5.39*	-2.3	-3.6
SMILES	UPR CHOP act	Beta2AR agonist	CHOP inhibitor	Dynein cargo inh	XBP1 UPR activ	p-CIP stab down
Cc1ccc2nc(N3CCN(C)CC3)c(C#N)cc2c1	-0.5	-16.5	11.0	0.226	1.8	-5.2
CCOC(=O)c1cc(CC)sc1NC(=O)Cc1ccccc1	0.7	1.5	85.3*	-0.388	-1.1	3.6
Cn1c(=O)n(Cc2ccc(Cl)cc2)c(=O)c2c1nc1n2CCN1Cc1ccco1	-1.5	-8.3	22.5	0.00573	0.4	-9.5
CCCCOc1ccc2ccccc2c1C=O	4.6	1.5	19.9	0.604	2.8	-10.3
CN(CC(=O)Nc1ccccc1Cl)C1CCS(=O)(=O)C1 (stereo unspecified)	0.1	-11.4	nt	nt	-2.5	nt
Cc1cc(C(=O)Nc2cccc(C(=O)O)c2)oc1C	-10.5	-14.8	74.8*	-1.09	-9.4	-1.0
O=C(NC(=S)Nc1nc(-c2cccc([N+](=O)[O-])c2)cs1)c1ccccc1Cl	5.6	4.3	95.9*	-0.79	0.3	-0.5
Cc1ccc(C(=O)CSc2nnc(-c3c[nH]c4ccccc34)o2)cc1	-2.6	1.9	94.8*	-0.532	3.6	-14.2
C[C@H](NC(=O)C1CC(=O)N(c2ccc3c(c2)OCCO3)C1)C(=O)N1CCCCC1 (stereo partly specified)	1.8	-0.6	nt	nt	0.2	7.2
Cc1nn(C)c(Cl)c1C(=O)NCC(=O)Nc1ccc(C(C)C)cc1	-1.2	9.2	-8.0	-0.612	-2.7	8.9
COC(=O)C1=C(O)/C(=C\c2ccc(CNC(=O)C(=O)Nc3ccc(C)c(C)c3)o2)N=C1C	0.0	70.0*	72.5*	-1.61	-0.3	-1.2
Cc1ccc(SCc2nc3ccccc3n2CC(=O)Nc2c(C)cccc2C)cc1	-0.6	7.9	89.6*	0.0218	-1.8	-8.3
COc1ccc(/C=C2\CCc3ccccc3C2=O)cc1Cn1nc(C)cc1C	1.5	23.4	70.4*	-0.195	0.7	2.7
CCCc1cc(=O)oc2cc(OCC(=O)NCCCN3CCOCC3)ccc12	0.1	-12.5	nt	nt	-3.1	-5.0
C=CCn1c(SCC(N)=O)nnc1-c1cnccn1	-0.3	5.7	-9.1	-0.513	-3.2	-2.6
Cc1cc(C(C)(C)C)oc1C(=O)NCCCNC(=O)c1oc(C(C)(C)C)cc1C	-3.6	-1.1	95.6*	0.629	-2.2	15.3
O=c1c2ccccc2nc(/C=C/c2ccccc2)n1CCCO	2.0	-13.3	nt	nt	-0.9	-18.8
CC(C)CCNC(=O)C(CC(C)C)N(Cc1ccc2c(c1)OCO2)C(=O)c1snc(C(N)=O)c1N (stereo unspecified)	-1.2	-5.5	21.2	-0.55	0.2	2.0
Cc1ccc(C(=O)NCCSCc2ccc(Cl)cc2Cl)cc1[N+](=O)[O-]	-0.4	-4.7	21.0	-0.225	-2.3	2.2
CCOc1ccc(/C=C/C(=O)c2cc(Br)ccc(=O)c2O)cc1	nt	15.1	90.7*	-1.15	nt	-2.7

Screens as filed in PubChem.
